Blank lines part the entries; values can stand above or below the molecule they belong to. Calls of active or inactive are those of the source. The rule behind the calls is not given here.
Experiments:
[1] = biological target: Tumour suppressor p53/oncoprotein Mdm2 (Homo sapiens, UniProt Q00987); assay: Inhibition of human MDM2-p53 interaction after 20 mins by […] method; type: protein assay
[2] = system: SJSA-1; assay: Growth inhibition of human SJSA1 cells expressing MDM2 by SRB assay; type: functional
Summary of the method: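 Growth inhibition assayed in the MDM2-amplified cell line SJSA-1. Values are the mean of at least three determinations ± SE.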

[3] = system: HCT-116; assay: Growth inhibition of human HCT116 cells expressing MDM2 by SRB assay; type: functional
[4] = system: HCT-116; assay: Growth inhibition of p53 deficient human HCT116 cells expressing MDM2 by SRB assay; type: functional
[5] = system: A2780; assay: Growth inhibition of human A2780 cells expressing MDM2 by SRB assay; type: functional
[6] = Growth inhibition of human A2780/CP70 cells expressing isogenically paired p53 mutant by SRB assay; type: functional
[7] = system: SJSA-1; assay: Increase of MDM2 expression in human SJSA1 cells after 6 hrs by Western blotting; type: functional, cell-based
[8] = system: SJSA-1; assay: Increase of P53 expression in human SJSA1 cells after 6 hrs by Western blotting; type: functional, cell-based
[9] = system: SJSA-1; assay: Increase of P21 protein level in human SJSA1 cells after 6 hrs by Western blotting; type: functional, cell-based
[10] = system: SJSA-1; assay: Increase of P21 protein level in human SJSA1 cells at 5 to 10 uM after 6 hrs by Western blotting; type: functional, cell-based
[11] = system: SJSA-1; assay: Increase of P53 expression in human SJSA1 cells at 5 to 10 uM after 6 hrs by Western blotting; type: functional, cell-based
[12] = system: SJSA-1; assay: Increase of MDM2 expression in human SJSA1 cells at 5 to 10 uM after 6 hrs by Western blotting; type: functional, cell-based

Chain of Tumour suppressor p53/oncoprotein Mdm2 (P04637 whole entry): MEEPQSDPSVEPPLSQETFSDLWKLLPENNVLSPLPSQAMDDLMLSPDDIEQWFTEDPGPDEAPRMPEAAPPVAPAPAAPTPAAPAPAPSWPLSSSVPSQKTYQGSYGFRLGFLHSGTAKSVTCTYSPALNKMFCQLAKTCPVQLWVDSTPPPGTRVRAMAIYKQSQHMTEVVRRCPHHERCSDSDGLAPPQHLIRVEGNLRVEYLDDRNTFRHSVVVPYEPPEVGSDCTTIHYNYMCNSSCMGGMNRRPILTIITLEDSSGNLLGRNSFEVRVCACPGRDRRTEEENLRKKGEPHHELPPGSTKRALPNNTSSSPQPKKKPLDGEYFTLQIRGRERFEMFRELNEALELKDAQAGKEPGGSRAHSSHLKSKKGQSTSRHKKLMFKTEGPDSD
Chain of Tumour suppressor p53/oncoprotein Mdm2 (Q00987 whole entry): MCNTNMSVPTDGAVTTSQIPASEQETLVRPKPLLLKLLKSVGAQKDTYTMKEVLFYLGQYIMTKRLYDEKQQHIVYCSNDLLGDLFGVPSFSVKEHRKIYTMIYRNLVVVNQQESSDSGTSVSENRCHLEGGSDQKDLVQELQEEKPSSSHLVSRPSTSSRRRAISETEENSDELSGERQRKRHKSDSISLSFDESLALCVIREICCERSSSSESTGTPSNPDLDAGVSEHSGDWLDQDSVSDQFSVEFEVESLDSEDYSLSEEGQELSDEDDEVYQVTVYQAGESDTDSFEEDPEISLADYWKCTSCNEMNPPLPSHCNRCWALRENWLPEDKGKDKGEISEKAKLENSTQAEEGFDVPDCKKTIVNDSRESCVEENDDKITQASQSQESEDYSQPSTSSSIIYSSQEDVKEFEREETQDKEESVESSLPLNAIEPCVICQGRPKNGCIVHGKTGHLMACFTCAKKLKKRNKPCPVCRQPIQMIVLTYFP

SMILES: O=C1C2=C(CCCC2)C(OCC2(CO)CC2)(c2ccc(Cl)cc2)N1Cc1ccc([N+](=O)[O-])cc1 (stereo not drawn)
IC50 [1]: 3.47 µM

SMILES: CC1=C(C)C(OCC2(CO)CC2)(c2ccc(Cl)cc2)N(Cc2ccccc2)C1=O (stereo not drawn)
IC50 [1]: 3.45 µM

SMILES: CCCN1C(=O)C(C)=C(C)C1(OCC1(CO)CC1)c1ccc(Cl)cc1 (stereo not drawn)
IC50 [1]: 8.9 µM

SMILES: O=C1c2cccc(Cl)c2C(OCC2(CO)CC2)(c2ccc(Cl)cc2)N1Cc1ccc([N+](=O)[O-])cc1 (racemic) [listing 1 of 2 here]
GI50 [2]: 6 µM
GI50 [3]: 6 µM
GI50 [4]: 14.9 µM
GI50 [5]: 4.2 µM
GI50 [6]: 15.9 µM

SMILES: O=C1c2cccc(Cl)c2C(OCC2(CO)CC2)(c2ccc(Cl)cc2)N1Cc1ccc([N+](=O)[O-])cc1 (racemic) [listing 2 of 2 here]
Activity [7]: Dose-dependent effect
Activity [8]: Dose-dependent effect
Activity [9]: Dose-dependent effect

SMILES: O=C1c2cccc(Cl)c2C(OCC2(CO)CC2)(c2ccc(Cl)cc2)N1Cc1ccc([N+](=O)[O-])cc1 (single isomer, unassigned; (+)) [listing 2 of 2 here]
Activity [10]: inactive
Activity [11]: inactive
Activity [12]: inactive

SMILES: O=C1c2cccc(Cl)c2C(OCC2(CO)CC2)(c2ccc(Cl)cc2)N1Cc1ccc([N+](=O)[O-])cc1 (single isomer, unassigned; (-)) [listing 2 of 2 here]
Activity [7]: Dose-dependent effect
Activity [8]: Dose-dependent effect
Activity [9]: Dose-dependent effect

Now from value to molecule, other results behind:

IC50 [1]: 9 µM
SMILES: O=C1c2cccc(Cl)c2C(OCC2(CO)CC2)(c2ccc(Cl)cc2)N1Cc1ccc(S(=O)(=O)C(F)(F)F)cc1 (stereo not drawn)

GI50 ([2]; Homo sapiens, SJSA-1): 0.55 µM
GI50 ([3]; Homo sapiens, HCT-116): 1.3 µM
GI50 ([4]; Homo sapiens, HCT-116): 11.8 µM
GI50 ([5]; Homo sapiens, A2780): 1.19 µM
SMILES: CC(C)(C)C[C@H]1N[C@@H](C(=O)NCCN2CCOCC2)[C@H](c2cccc(Cl)c2F)[C@@]12C(=O)Nc1cc(Cl)ccc12
GI50 ([6]; Homo sapiens, A2780/CP70): 15.1 µM

GI50 [2]: 12.2 µM
GI50 [3]: 12.3 µM
GI50 [4]: 14.4 µM
GI50 [5]: 7.7 µM
SMILES: O=C1c2cccc(Cl)c2C(OCC2(CO)CC2)(c2ccc(Cl)cc2)N1Cc1ccc([N+](=O)[O-])cc1 (single isomer, unassigned; (+)) [listing 1 of 2 here]
GI50 [6]: 14.5 µM

GI50 [2]: 3.7 µM
GI50 [3]: 3.7 µM
GI50 ([4]; Homo sapiens, HCT-116): 12.5 µM
GI50 [5]: 3.3 µM
SMILES: O=C1c2cccc(Cl)c2C(OCC2(CO)CC2)(c2ccc(Cl)cc2)N1Cc1ccc([N+](=O)[O-])cc1 (single isomer, unassigned; (-)) [listing 1 of 2 here]
GI50 ([6]; Homo sapiens, A2780/CP70): 13.6 µM

GI50 ([2]; Homo sapiens, SJSA-1): 1.3 µM
GI50 ([3]; Homo sapiens, HCT-116): 2.1 µM
GI50 ([4]; Homo sapiens, HCT-116): 25.6 µM
GI50 ([5]; Homo sapiens, A2780): 1.6 µM
SMILES: COc1ccc(C2=N[C@@H](c3ccc(Cl)cc3)[C@@H](c3ccc(Cl)cc3)N2C(=O)N2CCNC(=O)C2)c(OC(C)C)c1 [NUTLIN-3]
GI50 ([6]; Homo sapiens, A2780/CP70): 20.4 µM
